# SUMO1 PPI mod: SUMO1-SIM interaction modulation. 360,000 compounds, 0.33% hits. P63165. SUMO1 binding to a labelled peptide, TR-FRET, 1 h. inhibition, % at 20 µM; in the data active means inhibition above about 37%
# Rpn11 block: inhibitors of human proteasome Rpn11; O00487; human 26S proteasome, Ub4-pepOG fluorescence polarization; 20S core pre-blocked with epoxomicin; 360,000 compounds, 0.59% hits; AID 588493; inhibition, % at 20 µM;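 active means inhibition at 20 µM, scaled to each plate's controls, above about 33%, limit read from the data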
# SKN-1 inh: inhibitors of C. elegans SKN-1; C. elegans VP596 Pgst-4::GFP/RFP ratio, acrylamide-induced, 24 h; inhibition, % at 21.8 µM; 360,000 compounds, 0.49% hits; AID 624304;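 active means interference check ratio from 0.5 to 1.5 plus GFP to RFP signal ratio inhibition reaching or exceeding a fixed threshold, cut at about 30% in these data, passing the limit was not always enough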
# MT1-MMP act inh: MT1-MMP (human) activation inhibition; HT1080 RFP-PRO-GFP cells, GFP/RFP ratio fluorescence, overnight; percent of plate control window, DMSO zero; GFP/RFP ratio change, % at 20 µM; P50281; 360,000 compounds, 0.061% hits;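 active means GFP/RFP ratio change of at least 30% with cell ATP level not reduced by more than half and red fluorescence within 50% of control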
#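 Test system: HT1080 cells expressing an RFP-PRO-GFP fluorescent reporter construct / Compound dosing: single-point 20 µM compound, 1% DMSO / Schedule: cells overnight before dosing, compound overnight, 37 °C, 5% CO2 / Evaluation: GFP/RFP fluorescence ratio / Control set: DMSO and RFP-L50D-GFP cell wells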
# DNMT1 block: DNMT1 (human) enzyme inhibition; P26358; DNMT1 molecular beacon, Hinp1I cleavage, fluorescence; 360,000 compounds, 0.83% hits; inhibition (reported as % activation of signal), % at 10 µM
# CSN deneddyl inh: inhibitors of human CSN-mediated cullin deneddylation; Q92905; Purified CSN, SCF-Nedd8-OG deneddylation, fluorescence polarization; inhibition, % at 12.5 µM; 360,000 compounds, 0.38% hits;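 active means pattern-corrected inhibition above about 35%, with an unprinted fluorescence ratio check between 0.5 and 1.5, limit read from the data, passing the limit was not always enough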
#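 Assay system: purified human Csn5 enzyme expressed in HEK293T cells; measure: % inhibition; also added: SCFSkp2-Nedd8OG substrate at 10 nM final; technique: fluorescence polarization; times: reaction 90 min, room temperature; medium: Tris buffer pH 7.5, NaCl, DTT, Tween-20, trehalose, ovalbumin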
# CSN5 deneddyl: validation of inhibitors of human CSN-mediated cullin deneddylation; 540 compounds, 62% hits; inhibition, % at 16.6 µM; Csn5 deneddylation of SCF-Nedd8OG, fluorescence polarization, 90 min; AID 720654; shares compounds with CSN deneddyl inh
# MMP-2 counter: MMP-2 (human) inhibition, counter-screen for CSN hits; shares compounds with CSN deneddyl inh; AID 720655; inhibition, % at 16.6 µM; 540 compounds, 33% hits; recombinant MMP-2, FRET substrate fluorescence, 60 min;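 active means corrected plate-normalized z-score of 5 or more, or -5 or less, or inhibition of 15% or more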
# Target sequence (P08253 whole entry, looked up): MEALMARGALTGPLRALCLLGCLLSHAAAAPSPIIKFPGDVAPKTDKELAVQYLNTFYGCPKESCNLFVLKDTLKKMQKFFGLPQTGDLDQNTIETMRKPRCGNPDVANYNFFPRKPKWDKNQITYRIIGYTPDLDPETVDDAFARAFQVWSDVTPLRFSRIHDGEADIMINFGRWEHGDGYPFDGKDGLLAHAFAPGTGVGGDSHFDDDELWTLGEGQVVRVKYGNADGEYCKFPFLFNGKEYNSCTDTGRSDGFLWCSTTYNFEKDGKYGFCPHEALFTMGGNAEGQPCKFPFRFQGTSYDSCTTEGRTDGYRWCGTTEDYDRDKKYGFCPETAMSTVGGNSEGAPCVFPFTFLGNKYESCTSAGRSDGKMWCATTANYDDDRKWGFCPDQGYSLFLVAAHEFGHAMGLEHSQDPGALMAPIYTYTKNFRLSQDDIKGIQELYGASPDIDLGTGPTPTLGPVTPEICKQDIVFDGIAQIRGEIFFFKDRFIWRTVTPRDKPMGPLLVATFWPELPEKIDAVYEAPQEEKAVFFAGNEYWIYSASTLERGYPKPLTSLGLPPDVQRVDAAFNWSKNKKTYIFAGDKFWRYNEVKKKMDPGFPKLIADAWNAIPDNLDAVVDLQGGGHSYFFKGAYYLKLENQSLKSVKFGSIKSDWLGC
# Thrombin counter: counter-screen for CSN deneddylation inhibitors: bovine thrombin inhibition; AID 720656; bovine thrombin cleavage of Ub4-pepOG, fluorescence polarization; inhibition, % at 16.6 µM; shares compounds with CSN deneddyl inh; 540 compounds, 49% hits;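 active means inhibition at or above a set limit, with a fluorescence interference ratio between 0.5 and a set maximum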
# Hits are given with their value; – = inactive; · = no result given. Hits are enriched below; roughly 2.3% of the tested compounds scored in any of these assays. Unless noted, no stated cut-off is given here; in the data, active means inhibition above about 50%; inactive means the rest.
SMILES,SUMO1 PPI mod,Rpn11 block,SKN-1 inh,MT1-MMP act inh,DNMT1 block,CSN deneddyl inh,CSN5 deneddyl,MMP-2 counter,Thrombin counter
CCS(=O)(=O)c1nn2c(N)c(/C=C3/C=CC(=O)C(OC)=C3)c(=O)nc2s1,–,·,–,–,–,44,55,–,52
COc1cc(NCC2COc3c(ccc(OC)c3OC)C2=O)c([N+](=O)[O-])cc1OC (stereo not drawn),–,–,–,–,–,–,·,·,·
COc1ccccc1CNC(=O)Nc1nnc([C@H]2C[C@H](O)[C@@H](CO)O2)s1,–,–,–,–,–,–,·,·,·
COc1ccc(N2CCN(c3cc(C(=O)Nc4cc(OC)c(OC)c(OC)c4)ncn3)CC2)cc1OC,–,–,–,–,–,–,·,·,·
CCOc1ccc(S(=O)(=O)NCCC(=O)N2CCN(c3ncccn3)CC2)cc1,–,–,–,–,–,–,·,·,·
O=C1NC[C@H](CCCCN2CCN(CCc3ccc(O)cc3)C(=O)C2=O)N(CCc2ccc(O)cc2)C1=O,–,·,–,–,·,–,·,·,·
Cc1ccc(Nc2nc(Cl)c(C=O)s2)cc1Cl,–,·,–,–,–,–,·,·,·
CSCCC(NS(=O)(=O)Cc1ccccc1)C(=O)NNc1ccccc1 (stereo not drawn),–,–,–,–,–,–,·,·,·
O=C(Nc1ccc(Nc2ccncc2)cc1)c1ccc(Nc2ccnc3ccc([N+](=O)[O-])cc23)cc1[N+](=O)[O-],45,–,–,–,–,54,·,36,–
O=C1Nc2ccc(Br)cc2C12NNc1ccccc1O2 (stereo not drawn),–,·,–,–,–,52,129,–,17
CCn1cc(/C=C(\NC(=O)c2ccccc2)C(=O)NCCCn2ccnc2)c2ccccc21,–,–,–,–,–,–,·,·,·
O=C(Nc1cccc(-c2nc3ccccc3[nH]2)c1)c1cccc(NC(=O)c2ccco2)c1,–,–,–,–,–,57,–,–,–
Cc1ccc(S(=O)(=O)/N=C2/NC(=O)/C(=C\c3cc(Br)cc(Br)c3O)S2)cc1,–,·,–,–,–,147,–,-80,–
CCCCn1c(NC(=O)c2ccc(Br)o2)c(S(=O)(=O)c2ccccc2)c2nc3ccccc3nc21,47,–,–,–,–,48,101,–,–
CCN1C(=O)/C(=C/C=C2\N(CC)c3cc(S(=O)(=O)N(C)C)ccc3N2c2ccccc2)SC1=S,–,·,–,–,–,75,63,–,34
Nc1ccc2c(c1)C(=O)C(=O)c1ccccc1-2,48,–,–,–,120,51,·,–,–
COc1cc(F)ccc1-c1csc(C(O)(c2ccccc2)C(F)(F)F)n1 (stereo not drawn),–,–,–,–,–,–,·,·,·
CC(=NNC(=O)c1ccncc1)c1ccccc1O,–,–,–,–,–,–,·,·,·
CCOC(=O)c1[nH]c2ccc(C)cc2c1NC(=O)CN1CCCCC1,–,–,–,–,–,–,·,·,·
COc1ccc(C2OC(CCc3ccccc3)CC3=C2C(=O)OC(C)(C)O3)cc1 (stereo not drawn),–,–,–,–,–,–,·,·,·
Cc1cccc(N2CCN(C(=S)Nc3ccc4nc(N5CCN(C)CC5)cc(C)c4c3)CC2)c1C,–,–,–,–,–,36,97,–,–
COC(=O)/C(=C\Nc1ccc(OC)cc1)NC(=O)c1ccc(Cl)cc1Cl,–,–,–,–,–,–,·,·,·
CCOc1cc(/C=C2/SC(=S)NC2=O)ccc1OC(=O)c1ccco1,–,–,–,–,–,58,77,15,–
C=CCOc1ccc(Br)cc1/C=C1/SC(=Nc2ccc(C(=O)O)cc2)NC1=O,–,–,–,–,–,36,97,–,–
COc1ccc(NC(=O)c2cc(C3CCCCN3C(=O)c3ccccc3)on2)c(C)c1 (stereo not drawn),–,–,–,–,–,–,·,·,·
SMILES,SUMO1 PPI mod,Rpn11 block,SKN-1 inh,MT1-MMP act inh,DNMT1 block,CSN deneddyl inh,CSN5 deneddyl,MMP-2 counter,Thrombin counter
Cc1ccc(C2=NN(S(=O)(=O)c3ccccc3)C(c3ccccc3O)C2)cc1 (stereo not drawn),–,·,–,–,–,61,57,–,56
N#Cc1c(NC(=O)/C=C/C(=O)O)sc2c1CCN(Cc1ccccc1)C2,–,·,–,–,–,42,–,–,46
O=[N+]([O-])c1ccc(N2N=C(c3ccccc3)CC2c2ccccc2O)cc1 (stereo not drawn),–,·,–,–,–,56,51,–,59
CCc1ccc(N=C2NC(=O)/C(=C/c3cc(Br)c(OCC(=O)O)c(OC)c3)S2)cc1,–,–,–,–,–,47,77,–,–
COC(=O)c1ccc(-c2nc(-c3cccs3)no2)cc1,–,–,–,–,–,–,·,·,·
COC1C(CO)OC(n2c3c(Cl)cccc3c3c4c(c5c6cccc(Cl)c6[nH]c5c32)C(=O)NC4=O)C(O)C1O (stereo not drawn),–,·,–,–,–,80,197,–,–
COc1ccc(NC(=S)Nc2ccc3nsnc3c2)cc1,58,–,–,–,64,49,94,30,–
O=C(NCc1ccccc1Br)c1cccc2c1C(=O)c1ccc(N3CCC(Cc4ccccc4)CC3)cc1S2(=O)=O,–,·,–,–,–,–,·,·,·
CC(O)CC(=O)OC[C@]12CC[C@H]3[C@@](C)(CC[C@H]4C(C)(C)CCC[C@]34C)[C@@H]1CC(C1=CC(=O)OC1O)O2 (stereo partly drawn),–,–,–,–,–,46,–,–,–
O=C(CSc1nc(-c2ccccc2)nc2c1Cc1ccccc1O2)Nc1ccc(C(=O)O)cc1,70,51,–,–,88,48,60,20,–
CN(C)c1ccc(/C=C2\SC(N3CCCCC3)=NC2=O)cc1,–,·,–,–,–,84,63,–,78
N#Cc1c(-c2ccc(F)cc2)cc(-c2cccnc2)nc1N,–,–,–,–,–,–,·,·,·
CC1C=CC=CC=CC=CC=CC=CC=CC(OC2OC(C)C(O)C(N)C2O)CC2OC(O)(CC(O)CC(O)C(O)CCC(O)CC(O)CC(=O)OC(C)C(C)C1O)CC(O)C2C(=O)O (stereo not drawn),–,44,–,–,94,39,78,–,15

# Compound activity from PubChem.
